Measured values published in ChEMBL document CHEMBL1806434, “Acyclic nucleoside phosphonates with a branched 2-(2-phosphonoethoxy)ethyl chain: efficient synthesis and antiviral activity” (Bioorg Med Chem, 2011).
Calls of active or inactive are those of the source. The rule behind the calls is not given here.

Legend:
[1] = Selectivity index, ratio CC50 for human HEL cells to EC50 for Herpes simplex virus 1 strain KOS; assay type: toxicity, cell-based; conditions: read-out: Ratio CC50/EC50
Method in brief: (§1)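 HEL fibroblasts seeded at 5 × 10^3 cells/well and allowed to grow 24 h. Medium with compound dilutions is then added and cells are incubated 3 days at 37 °C before Coulter counting. CC50, the concentration halving cell number relative to untreated controls, is read from plots. SI is CC50 divided by the antiviral EC50 from the CPE or plaque-reduction assay in HEL cells.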

[2] = system: Human respirovirus 3; assay: Antiviral activity against Human parainfluenza virus 3 assessed as reduction of virus induced cytopathicity by cell based assay; assay type: functional, organism-based
Method in brief: (§2)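 Confluent cell monolayers in 96-well plates (HEL, Vero, HeLa, CRFK or MDCK; the cell type per virus is not specified) infected with 100 CCID50 virus or 20 PFU and incubated with serial compound dilutions. Cytopathicity scored once it was complete in untreated infected controls.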

[3] = Selectivity index, ratio CC50 for human HEL cells to EC50 for thymidine kinase-deficient Varicella-zoster virus 07/1; assay type: toxicity, cell-based; conditions: read-out: Ratio CC50/EC50; method in brief: as §1
[4] = Selectivity index, ratio CC50 for human HEL cells to EC50 for Vaccinia virus Lederle; assay type: toxicity, cell-based; conditions: read-out: Ratio CC50/EC50; method in brief: as §1
[5] = Selectivity index, ratio CC50 for human HEL cells to EC50 for Human cytomegalovirus strain AD169; assay type: toxicity, cell-based; conditions: read-out: Ratio CC50/EC50; method in brief: as §1
[6] = system: Human alphaherpesvirus 3; assay: Antiviral activity against Varicella-zoster virus YS expressing thymidine kinase assessed as reduction of virus induced cytopathicity by cell based assay; assay type: functional, organism-based; conditions: Human alphaherpesvirus 3, YS
[7] = system: Human alphaherpesvirus 3; assay: Antiviral activity against thymidine kinase-deficient Varicella-zoster virus YS/R assessed as reduction of virus induced cytopathicity by cell based assay; assay type: functional, organism-based; conditions: Human alphaherpesvirus 3, YS/R
[8] = system: Vaccinia virus; assay: Antiviral activity against Vaccinia virus Lederle assessed as reduction of virus induced cytopathicity by cell based assay; assay type: functional, organism-based; conditions: Orthopoxvirus vaccinia
Method in brief: (§3)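 Confluent cell monolayers infected with 100 CCID50 virus, or 20 PFU for plaque assays, then incubated with serial compound dilutions. Host cells listed for the non-HIV panel are HEL fibroblasts, Vero, HeLa, CRFK or MDCK. Cytopathicity is scored, or plaques counted for VZV, once infected untreated controls reach full CPE.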

[9] = system: Human alphaherpesvirus 1; assay: Antiviral activity against thymidine kinase-deficient acyclovir-resistant Herpes simplex virus 1 strain KOS assessed as reduction of virus induced cytopathicity by cell based assay; assay type: functional, organism-based; conditions: Human alphaherpesvirus 1, KOS; method in brief: as §3
[10] = system: Human alphaherpesvirus 3; assay: Antiviral activity against Varicella-zoster virus strain OKA expressing thymidine kinase assessed as reduction of virus induced cytopathicity by cell based assay; assay type: functional; conditions: Human alphaherpesvirus 3, strain Oka vaccine; method in brief: as §3
[11] = Cytotoxicity against human HEL cells assessed as alteration of cell morphology after 3 days by microscopic analysis; assay type: cell-based
Method in brief: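 MCC taken as the lowest compound concentration producing microscopically detectable alteration of HEL fibroblast morphology.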

[12] = Selectivity index, ratio CC50 for human HEL cells to EC50 for Herpes simplex virus 2 strain G; assay type: toxicity, cell-based; conditions: read-out: Ratio CC50/EC50; method in brief: as §1
[13] = system: Human betaherpesvirus 5; assay: Antiviral activity against Human cytomegalovirus Davis assessed as reduction of virus induced cytopathicity by cell based assay; assay type: functional, organism-based; conditions: Human betaherpesvirus 5, Davis; method in brief: as §3
[14] = system: Human immunodeficiency virus 2; assay: Antiviral activity against Human immunodeficiency virus type 2 ROD infected in human CEM cells assessed as HIV-induced CEM giant cell formation after 4 days by microscopy; assay type: functional, organism-based; conditions: Human immunodeficiency virus 2, ISOLATE ROD, CCRF-CEM, 96 h
Method in brief: (§4)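 Human CEM cells (~3 × 10^5 cells/ml) infected with 100 CCID50/ml of HIV-1 (IIIB) or HIV-2 (ROD), then seeded into wells holding compound dilutions. After 4 days at 37 °C, HIV-induced giant cell formation is scored by microscopy.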

[15] = Selectivity index, ratio CC50 for human HEL cells to EC50 for Varicella-zoster virus YS expressing thymidine kinase; assay type: toxicity, cell-based; conditions: read-out: Ratio CC50/EC50; method in brief: as §1
[16] = Selectivity index, ratio CC50 for human HEL cells to EC50 for Varicella-zoster virus strain OKA expressing thymidine kinase; assay type: toxicity, cell-based; conditions: read-out: Ratio CC50/EC50; method in brief: as §1
[17] = system: L1210; assay: Cytostatic activity against mouse L1210 cells; assay type: functional
[18] = Selectivity index, ratio CC50 for human HEL cells to EC50 for thymidine kinase-deficient Varicella-zoster virus YS/R; assay type: toxicity, cell-based; conditions: read-out: Ratio CC50/EC50; method in brief: as §1
[19] = system: Coxsackievirus B4; assay: Antiviral activity against Coxsackievirus B4 assessed as reduction of virus induced cytopathicity by cell based assay; assay type: functional, organism-based; method in brief: as §2
[20] = system: Vesicular stomatitis virus; assay: Antiviral activity against Vesicular stomatitis virus assessed as reduction of virus induced cytopathicity by cell based assay; assay type: functional, organism-based; method in brief: as §3
[21] = Selectivity index, ratio CC50 for human HEL cells to EC50 for thymidine kinase-deficient acyclovir-resistant Herpes simplex virus 1 strain KOS; assay type: toxicity, cell-based; conditions: read-out: Ratio CC50/EC50; method in brief: as §1
[22] = system: Human alphaherpesvirus 1; assay: Antiviral activity against Herpes simplex virus 1 strain KOS assessed as reduction of virus induced cytopathicity by cell based assay; assay type: functional, organism-based; conditions: Human alphaherpesvirus 1, KOS; method in brief: as §3
[23] = Selectivity index, ratio CC50 for human HEL cells to EC50 for Human cytomegalovirus Davis; assay type: toxicity, cell-based; conditions: read-out: Ratio CC50/EC50; method in brief: as §1
[24] = system: Respiratory syncytial virus; assay: Antiviral activity against Respiratory syncytial virus Long assessed as reduction of virus induced cytopathicity by cell based assay; assay type: functional, organism-based; method in brief: as §2
[25] = system: Human immunodeficiency virus 1; assay: Antiviral activity against Human immunodeficiency virus type1 3B infected in human CEM cells assessed as HIV-induced CEM giant cell formation after 4 days by microscopic analysis; assay type: functional, organism-based; conditions: Human immunodeficiency virus 1, 3B, CCRF-CEM, 96 h; method in brief: as §4
[26] = system: Sindbis virus; assay: Antiviral activity against Sindbis virus assessed as reduction of virus induced cytopathicity by cell based assay; assay type: functional, organism-based; method in brief: as §2
[27] = system: FM3A; assay: Cytostatic activity against mouse FM3A cells; assay type: functional
[28] = system: Mammalian orthoreovirus 1; assay: Antiviral activity against Reovirus-1 assessed as reduction of virus induced cytopathicity by cell based assay; assay type: functional, organism-based; method in brief: as §2
[29] = system: CCRF-CEM; assay: Cytostatic activity against human CEM cells; assay type: cell-based
[30] = system: HEL; assay: Cytotoxicity against human HEL cells after 3 days by coulter counter; assay type: cell-based; conditions: 72 h
Method in brief: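 HEL cells seeded at 5 × 10^3 cells/well and allowed to proliferate for 24 h, then exposed to a range of compound concentrations for 3 days at 37 °C. Cells counted with a Coulter counter.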

[31] = system: Human alphaherpesvirus 2; assay: Antiviral activity against Herpes simplex virus 2 strain G assessed as reduction of virus induced cytopathicity by cell based assay; assay type: functional, organism-based; conditions: Human alphaherpesvirus 2, strain G; method in brief: as §3
[32] = system: Human alphaherpesvirus 3; assay: Antiviral activity against thymidine kinase-deficient Varicella-zoster virus 07/1 assessed as reduction of virus induced cytopathicity by cell based assay; assay type: functional, organism-based; conditions: Human alphaherpesvirus 3, 07/1; method in brief: as §3
[33] = system: Punta Toro virus; assay: Antiviral activity against Punta Toro virus assessed as reduction of virus induced cytopathicity by cell based assay; assay type: functional, organism-based; method in brief: as §2
[34] = system: Human betaherpesvirus 5; assay: Antiviral activity against Human cytomegalovirus strain AD169 assessed as reduction of virus induced cytopathicity by cell based assay; assay type: functional, organism-based; conditions: Human betaherpesvirus 5, AD169; method in brief: as §3

SMILES	selectivity ratio [1]	Activity [2]	selectivity ratio [3]	selectivity ratio [4]	selectivity ratio [5]	EC50 [6] [µM]	EC50 [7] [µM]	EC50 [8] [µM]	EC50 [9] [µM]	EC50 [10] [µM]	MCC at 72 h [11] [µM]	selectivity ratio [12]	EC50 [13] [µM]	selectivity ratio [15]	selectivity ratio [16]	CC50 [17] [µM]	EC50 [22] [µM]	CC50 [30] [µM]	EC50 [31] [µM]	EC50 [32] [µM]	further results
CC(CP(=O)(O)O)OCCn1cnc2c(N)ncnc21 (stereo not drawn)	6	inactive	120	< 1	14	0.1	0.07	27	1.7	0.07	322	6	0.9	120	120	10	1.3	13	2.3	0.11	EC50 [14]: 9 µM; selectivity ratio [18]: 120; Activity [19]: inactive; Activity [20]: inactive; selectivity ratio [21]: 6; selectivity ratio [23]: 14; Activity [24]: inactive; EC50 [25]: 11 µM; Activity [26]: inactive; CC50 [27]: 2.7 µM; Activity [28]: inactive; CC50 [29]: 20 µM; Activity [33]: inactive
Nc1ccn(C[C@@H](CO)OCP(=O)(O)O)c(=O)n1 [CIDOFOVIR]	322	–	880	35	195	–	–	–	1	0.29	> 317	322	0.7	880	880	–	1.3	254	0.9	0.1	selectivity ratio [18]: 880; selectivity ratio [21]: 322; selectivity ratio [23]: 195
CCC(CP(=O)(O)O)OCCn1cnc2c(N)ncnc21 (stereo not drawn)	–	inactive	–	–	–	42	43	> 317	251	19	> 317	–	243	–	–	> 660	238	> 317	286	22	EC50 [34]: 159 µM; Activity [19]: inactive; Activity [20]: inactive; Activity [24]: inactive; Activity [26]: inactive; CC50 [27]: 432 µM; Activity [28]: inactive; CC50 [29]: > 660 µM; Activity [33]: inactive
